Calls of active or inactive are those of the source. The rule behind the calls is not given here.
Experiments:
[1] = test system: HT-29; experiment: Anticancer activity against human HT29 cells after 72 hrs by Hoechst test; assay type: functional, cell-based; details: HT-29, 72 h
Procedure, shortened: (§1)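 Cells seeded at 0.5–1 × 10^4/well for 24 h, then exposed in triplicate to a concentration titration for 72 h. Drug stock 0.5 M in DMSO, final DMSO ≤0.1%. Cells rinsed with PBS, fixed in 70% ethanol, and stained for DNA (Hoechst). IC50/IC90 taken from best-fit curves (linear or exponential) of % survival vs concentration, ≥3 independent experiments.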

[2] = test system: U-251; experiment: Anticancer activity against human U251 cells after 72 hrs by Hoechst test; assay type: functional, cell-based; procedure, shortened: as §1
[3] = Anticancer activity against human astrocytes cells after 72 hrs by Hoechst test; assay type: ADME, cell-based, Astrocyte; details: for IC50: Homo sapiens, Astrocyte, 72 h; for IC90 at 72 h: human, human astrocytes; procedure, shortened: as §1
[4] = test system: LS-1034; experiment: Anticancer activity against human LS1034 cells after 72 hrs by Hoechst test; assay type: functional, cell-based; details: LS-1034, 72 h; procedure, shortened: as §1
[5] = test system: CT26; experiment: Anticancer activity against mouse CT26 cells after 72 hrs in the presence of semicarbazide by Hoechst test; assay type: functional, cell-based; details: CT26, 72 h
Procedure, shortened: (§2)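 Same 72 h Hoechst viability titration, run with or without co-addition of 500 µM semicarbazide as formaldehyde scavenger. IC50 and IC90 derived from dose-response curves.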

[6] = test system: HUVEC; experiment: Antiangiogenic activity against HUVEC cells assessed as tube formation at 80 uM after 24 hrs; assay type: functional, cell-based; details: Homo sapiens
Procedure, shortened: (§3)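 HUVEC (5 × 10^4 cells/well) seeded on a matrigel layer in supplemented EGM-2 medium. Test agent added at 80 µM, triplicate wells, incubated 3 to 24 h. Tube formation was visualized by light microscopy and photographed at ×40.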

[7] = test system: BXPC-3; experiment: Anticancer activity against human BXPC3 cells after 72 hrs by Hoechst test; assay type: functional, cell-based; details: BXPC-3, 72 h; procedure, shortened: as §1
[8] = test system: BXPC-3; experiment: Anticancer activity against human BXPC3 cells after 72 hrs in the presence of semicarbazide by Hoechst test; assay type: functional, cell-based; details: BXPC-3, 72 h; procedure, shortened: as §2
[9] = test system: HUVEC; experiment: Effect on cell viability of HUVEC cells after 48 hrs; assay type: functional, cell-based; details: Homo sapiens
Procedure, shortened: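 HUVEC grown at 37 °C, 5% CO2. Seeded in 96-well plates, then exposed to a concentration titration for 48 h. Viability read by Hoechst DNA fluorescence after ethanol fixation. IC50/IC90 from best-fit curves of ≥3 independent experiments.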

[10] = test system: HT-29; experiment: Antitumor activity against human HT29 xenografted CD1 mouse at 50 mg/kg, po; assay type: functional, organism-based; parameters: dose 50 mg/kg
Procedure, shortened: (§4)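 Male nude CD1 mice implanted sc in the flank with HT-29 cells. Once tumors were palpable, oral dosing at 50 mg/kg (water vehicle), with vehicle-only controls; 14 controls, 12 per treated group. Tumors measured by caliper twice weekly, volume = (L × W²)/2. At the end, blood drawn for serum CEA.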

[11] = test system: HT-29; experiment: Antitumor activity against human HT29 xenografted CD1 mouse assessed as decrease in CEA level; assay type: functional; procedure, shortened: as §4
[12] = test system: LS-1034; experiment: Anticancer activity against human LS1034 cells after 72 hrs in the presence of semicarbazide by Hoechst test; assay type: functional, cell-based; details: LS-1034, 72 h; procedure, shortened: as §2
[13] = Anticancer activity against human MES-SA DXS cells after 72 hrs by Hoechst test; assay type: functional, cell-based; procedure, shortened: as §1
[14] = Anticancer activity against human MES-SA cells after 72 hrs by Hoechst test; assay type: functional, cell-based; procedure, shortened: as §1
[15] = test system: Mus musculus; experiment: Inhibition of HDAC in po dosed mouse 4T1 tumor implanted in BALB/c mouse assessed as histone acetylation level after 4 hrs; assay type: functional
Procedure, shortened: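 Balb/c mice carrying sc 4T1 tumors (5 × 10^4 cells implanted), dosed orally at 100 mg/kg once tumors reached 1.0 cm³. Tumors excised 4 h later and histones extracted; 5 µg protein run on 15% SDS gels. Western blot for acetyl-H4 (Lys-12), normalized to pan-H3; fold change versus untreated.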

[16] = Anticancer activity against human SK-ES cells after 72 hrs by Hoechst test; assay type: functional, cell-based; procedure, shortened: as §1
[17] = test system: HT-29; experiment: Anticancer activity against human HT29 cells after 72 hrs in the presence of semicarbazide by Hoechst test; assay type: functional, cell-based; details: HT-29, 72 h; procedure, shortened: as §2
[18] = Anticancer activity against mouse Pan02 cells after 72 hrs by Hoechst test; assay type: functional, cell-based; details: Pan02, 72 h; procedure, shortened: as §1
[19] = test system: CT26; experiment: Anticancer activity against mouse CT26 cells after 72 hrs by Hoechst test; assay type: functional, cell-based; details: CT26, 72 h; procedure, shortened: as §1
[20] = test system: HUVEC; experiment: Antiangiogenic activity against HUVEC cells assessed as tube formation at 80 uM after 3 hrs; assay type: functional, cell-based; details: Homo sapiens; procedure, shortened: as §3
[21] = test system: CT26; experiment: Anticancer activity against mouse CT26 cells after 72 hrs in the presence of HMTA by Hoechst test; assay type: functional, cell-based; details: CT26, 72 h
Procedure, shortened: (§5)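 Same 72 h Hoechst viability titration, with or without co-addition of hexamethylenetetramine (HMTA) at 250 µM. IC50 and IC90 derived from dose-response curves.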

[22] = test system: BXPC-3; experiment: Anticancer activity against human BXPC3 cells after 72 hrs in the presence of HMTA by Hoechst test; assay type: functional, cell-based; details: BXPC-3, 72 h; procedure, shortened: as §5
[23] = test system: BXPC-3; experiment: Anticancer activity against human BXPC3 cells after 72 hrs in the presence of succinate by Hoechst test; assay type: functional, cell-based; details: BXPC-3, 72 h
Procedure, shortened: (§6)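 Same 72 h Hoechst viability titration, with or without co-addition of succinic acid at 2.5 mM. IC50 and IC90 derived from dose-response curves.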

[24] = test system: LS-1034; experiment: Anticancer activity against human LS1034 cells after 72 hrs in the presence of HMTA by Hoechst test; assay type: functional, cell-based; details: LS-1034, 72 h; procedure, shortened: as §5
[25] = test system: HT-29; experiment: Anticancer activity against human HT29 cells after 72 hrs in the presence of HMTA by Hoechst test; assay type: functional, cell-based; details: HT-29, 72 h; procedure, shortened: as §5
[26] = test system: CT26; experiment: Anticancer activity against mouse CT26 cells after 72 hrs in the presence of succinate by Hoechst test; assay type: functional, cell-based; details: CT26, 72 h; procedure, shortened: as §6
[27] = test system: HUVEC; experiment: Antiangiogenic activity against HUVEC cells assessed as tube formation at 80 uM after 8 hrs; assay type: functional, cell-based; details: Homo sapiens; procedure, shortened: as §3
[28] = test system: HT-29; experiment: Anticancer activity against human HT29 cells after 72 hrs in the presence of succinate by Hoechst test; assay type: functional, cell-based; details: HT-29, 72 h; procedure, shortened: as §6
[29] = test system: LS-1034; experiment: Anticancer activity against human LS1034 cells after 72 hrs in the presence of succinate by Hoechst test; assay type: functional, cell-based; details: LS-1034, 72 h; procedure, shortened: as §6

| IC50 [1] | IC50 ([2]; Homo sapiens, U-251, 72 h) | IC90 ([2]; Homo sapiens, U-251, 72 h) | IC50 [3] | IC90 at 72 h [3] | IC50 [4] | IC50 [5] | IC90 [5] | IC50 [7] | IC50 [8] | IC90 [8] | IC50 [16] | IC90 [16] | IC50 [18] | IC90 [18] | SMILES | IC90 [1] | Activity [6] | IC50 [9] | IC90 [9] | Activity [10] | other results |
| --- | --- | --- | --- | --- | --- | --- | --- | --- | --- | --- | --- | --- | --- | --- | --- | --- | --- | --- | --- | --- | --- |
| 35 µM | 55 µM |  | 200 µM | 323 µM | 42 µM | 52 µM | 105 µM | 81 µM | 88 µM | 280 µM | 47 µM | 81 µM | 46 µM | 149 µM | CCCC(=O)OCn1c(=O)c(F)cn(C2CCCO2)c1=O (centres undefined) | 84 µM | Active | 100 µM | 170 µM | Active | IC90 [4]: 79 µM; Activity [11]: Active; IC50 [12]: 34 µM; IC90 [12]: 94 µM; IC50 [13]: 54 µM; IC50 ([2]; u-251): 107 µM; IC50 [14]: 71 µM; Activity [15]: 2; IC50 [17]: 51 µM; IC90 [17]: 138 µM; IC50 [19]: 27 µM; IC90 [19]: 76 µM |
| 67 µM | 103 µM | 223 µM | 187 µM | 476 µM | 84 µM | 132 µM | 252 µM | 74 µM | 160 µM | 460 µM | 45 µM | 80 µM | 96 µM | 219 µM | O=c1c(F)cn(C2CCCO2)c(=O)n1CO (centres undefined) |  |  | 70 µM | 120 µM |  | IC50 [12]: 132 µM; IC90 [12]: 296 µM; IC50 [13]: 63 µM; IC50 [14]: 79 µM; IC50 [17]: 164 µM; IC90 [17]: 303 µM; IC50 [19]: 99 µM; IC90 [19]: 170 µM |
|  | 384 µM | 1280 µM | 4290 µM | 7680 µM |  |  |  |  |  |  | 174 µM | 531 µM | 179 µM | 637 µM | O=c1[nH]c(=O)n(C2CCCO2)cc1F (centres undefined) [TEGAFUR] |  | inactive | 1000 µM | 3400 µM | Active | Activity [20]: inactive; IC50 [21]: 107 µM; IC90 [21]: 464 µM; IC50 [22]: 145 µM; IC90 [22]: 654 µM; IC50 [23]: 154 µM; IC90 [23]: 719 µM; Activity [11]: Active; IC50 [24]: 193 µM; IC90 [24]: 852 µM; IC50 [25]: 158 µM; IC90 [25]: 612 µM; IC50 [26]: 90 µM; IC90 [26]: 311 µM; Activity [27]: inactive; IC50 [28]: 158 µM; IC90 [28]: 644 µM; Activity [15]: 2; IC50 [29]: 172 µM; IC90 [29]: 617 µM |

| SMILES | IC50 [1] | IC50 ([2]; Homo sapiens, U-251, 72 h) | IC90 ([2]; Homo sapiens, U-251, 72 h) | IC50 [3] | IC90 at 72 h [3] | IC50 [4] | IC50 [5] | IC90 [5] | IC50 [7] | IC50 [8] | IC90 [8] | IC50 [16] | IC90 [16] | IC50 [18] | IC90 [18] | IC90 [1] | Activity [6] | IC50 [9] | IC90 [9] | Activity [10] | other results |
| --- | --- | --- | --- | --- | --- | --- | --- | --- | --- | --- | --- | --- | --- | --- | --- | --- | --- | --- | --- | --- | --- |
| CCOP(=O)(OCC)OCn1c(=O)c(F)cn(C2CCCO2)c1=O (centres undefined) | 19 µM | 73 µM | 287 µM | 832 µM | 2790 µM |  |  |  |  |  |  |  |  |  |  | 80 µM |  |  |  |  |  |

From ChEMBL document CHEMBL1140720, “Novel prodrugs of tegafur that display improved anticancer activity and antiangiogenic properties” (J Med Chem, 2008)
